Laboratory results: publication PMC6737205 (International Journal of Nanomedicine, 2019)

Key:
Design in all cases: species or system mouse
Details in all cases: S180 mice, oral, RGDV-gemcitabine 8.4 μmol/kg/day, gemcitabine 84 μmol/kg/day, every 3 days for 12 days, n=12
[1] = In vivo serum AST/GOT assay
In vivo serum Cr assay = assay: In vivo serum Cr assay
How it was run: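 Creatinine was measured with an enzymatic kit on serum from S180 tumour-bearing mice, with blood spun at 1000 rpm, 4°C, 10 mins. Serum plus enzyme solution A was incubated at 37°C for 5 mins and read at 546 nm (A1). After a further 30 mins at 37°C, enzyme solution B was added, incubated 5 mins, and read again at 546 nm (A2). Cr was calculated from the two readings.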

In vivo serum BUN assay = assay: In vivo serum BUN assay
How it was run: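 BUN was measured by a kit immunoassay on serum from S180 tumour-bearing mice, with blood spun at 3000 rpm, 4°C, 10 mins. Serum was incubated with anti-BUN antibody and streptavidin-HRP at 37°C for 60 mins, then washed 5 times. Chromogen was added at 37°C for 15 mins in the dark, then stop solution. Read at 450 nm within 15 mins; BUN from a standard curve.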

[2] = In vivo serum ALT/GPT assay
How it was run: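 Serum came from male ICR mice bearing subcutaneous S180 tumours (1×10^7 cells, right armpit). Blood was taken 3 hrs after the last oral dose, with saline 10 mL/kg/day as vehicle, and spun at 1000 rpm, 4°C, 10 mins. Serum was incubated with kit matrix at 37°C for 30 mins, then dinitrophenylhydrazine at 37°C for 20 mins, then 0.4 M NaOH. Read at 510 nm; ALT from a standard curve.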

With `Nc1ccn([C@@H]2O[C@H](CO)[C@@H](O)C2(F)F)c(=O)n1` [gemcitabine] the “serum AST/GOT compared with NS-treated mice” value [1] was “significantly higher than those of NS-treated mice”, the “serum Cr compared with NS-treated mice” value (In vivo serum Cr assay) was “significantly higher than those of NS-treated mice” and the “serum BUN compared with NS-treated mice” value (In vivo serum BUN assay) was “significantly higher than those of NS-treated mice”. For the same molecule, the “serum ALT/GPT compared with NS-treated mice” value [2] was “significantly higher than those of NS-treated mice”.
